From PubChem BioAssay
Rows were chosen to be rich in hits. Some 3.7% of all compounds tested hit in one or more screens of this group.
KCNK9 inh = inhibitors of human KCNK9 two-pore domain potassium channel. HEK293 KCNK9, FluxOR thallium flux fluorescence; stronger effect = lower value. AID 488922. B-score at 10 µM. Q9NPC2. 1.2% of 310,000 active;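 active = ratio B-score over 3 SD below the library mean, with starting fluorescence within 5 SD of its mean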;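 note: negative B-score means less thallium flux so channel inhibition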
KCNQ1 pot = potentiators or activators of human KCNQ1 potassium channel. P51787. CHO-K1 KCNQ1, thallium flux FluxOR fluorescence; stronger effect = higher value. B-score at 10 µM. 0.35% of 310,000 active;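 active = fluorescence ratio B-score, a plate-corrected score, at least three library SD, with initial intensity B-score within 5 SD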
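Material: CHO-K1 cells stably expressing KCNQ1. Medium: assay buffer for compound exposure, DMSO matched across wells. Reagent: K+/Tl+ depolarizing stimulus. Compound dosing: single-concentration screen. Times: 37 °C overnight plating, 90-min dark dye load, 20-min compound pretreatment. Technique: FluxOR Tl+ flux fluorescence.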
hERG protect = shields human hERG channel from block by proarrhythmic agents; Q12809; CHO-hERG, FluxOR thallium flux, dofetilide IC70 present; activation (rescue from dofetilide block), less the hit threshold, % at 10 µM; 0.51% of 310,000 active;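 active = activation above the mean of controls blocked by dofetilide plus 5 SD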;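 note: thallium influx through hERG after potassium depolarization seen as dye fluorescence rise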
KCNQ1 inh = blocks the human KCNQ1 potassium channel; 1.3% of 310,000 active; P51787; B-score at 10 µM; CHO-K1 KCNQ1, FluxOR thallium flux fluorescence; stronger effect = higher value; AID 2642;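 active = compounds whose thallium flux B-score, printed positive for inhibition, exceeds three library SD while starting fluorescence stays within three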;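 note: channel opened by potassium depolarization with thallium stimulus after 20 min compound exposure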
KCNK3 inh = human KCNK3 channel inhibition, primary screen. O14649. CHO-KCNK3 thallium flux, FluxOR fluorescence; stronger effect = lower value. B-score at 10 µM. 0.84% of 340,000 active;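 active = B-score under library mean minus 4 SD, starting fluorescence ratio at most library mean plus 5 SD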;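 note: more negative B-score means stronger inhibition of thallium flux through KCNK3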
Kir21 inh = blocks the mouse Kir2.1 inward-rectifier potassium channel; P35561; HEK293-Kir2.1, FluxOR thallium flux fluorescence; stronger effect = lower value; B-score at 10 µM; 0.85% of 310,000 active; AID 1672;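 active = fluorescence ratio B-score at or below minus 3 SD of library scores, with starting-brightness B-score within 2 SD, cut at about -4.2 in these data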;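 note: channel flux triggered by added potassium and thallium sulfate stimulus; B-score of peak minus minimum fluorescence over baseline after thallium stimulus; more negative B-score means stronger Kir2.1 block with less thallium influx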
Target sequence (P35561 whole entry, looked up): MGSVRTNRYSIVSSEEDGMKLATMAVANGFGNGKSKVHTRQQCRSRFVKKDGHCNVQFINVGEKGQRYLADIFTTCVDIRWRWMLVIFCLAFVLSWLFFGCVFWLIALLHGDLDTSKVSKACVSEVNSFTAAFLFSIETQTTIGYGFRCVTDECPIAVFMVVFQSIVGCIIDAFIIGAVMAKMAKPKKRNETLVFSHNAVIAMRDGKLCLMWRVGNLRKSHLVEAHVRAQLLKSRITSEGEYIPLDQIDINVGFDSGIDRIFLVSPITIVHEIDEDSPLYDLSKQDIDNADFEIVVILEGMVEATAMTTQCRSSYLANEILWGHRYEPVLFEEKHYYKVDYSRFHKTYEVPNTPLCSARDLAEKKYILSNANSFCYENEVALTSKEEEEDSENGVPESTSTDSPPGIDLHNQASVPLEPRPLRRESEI
KCNK9 inh conf = human KCNK9 inhibitor confirmation | inhibition, % at 10 µM | 43% of 4,900 active | shares compounds with KCNK9 inh | HEK293 KCNK9 cells, FluxOR thallium flux fluorescence;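 active = thallium signal inhibited by more than 5 SD of the compound-free buffer control wells, on both duplicate plates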
Kir2-1 spec = mouse Kir2.1 off-target activity of KCNK9 modulators | inhibition, % at 10 µM | shares compounds with KCNK9 inh | 4% of 4,900 active | Kir2.1 cells, FluxOR thallium flux fluorescence;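 active = thallium signal drop more than 5 SD beyond the mean of the no-compound control wells, seen in both duplicate plates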;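 note: signal is fluorescence rise after thallium addition divided by baseline fluorescence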
HEK293 Tl ctr = second check of KCNK9 modulator effects in non-induced HEK293 cells; shares compounds with KCNK9 inh; FluxOR thallium flux; inhibition, % at 10 µM; 40% of 4,900 active;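 active = thallium signal drop beyond 5 SD of the untreated control mean, on both duplicate plates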
Each line names hits and unclear results; the compound was inactive in the other large screens (follow-up assays come after a bar, where shown).

Cc1oc(=O)c(NC(=O)c2cccc(Cl)c2)cc1C(=O)c1ccccc1	none | KCNK9 inh conf inactive | Kir2-1 spec inactive | HEK293 Tl ctr inactive
Cc1ccccc1C(=O)N1CCC2CC1c1cc(Cl)ccc12 (centres undefined)	none (no result: KCNK9 inh, KCNQ1 pot, hERG protect, KCNQ1 inh, Kir21 inh)
COc1ccc(NC(=O)CN2CCN(c3c(C)cc(C)cc3C)CC2)cc1	none | KCNK9 inh conf inactive | Kir2-1 spec 40% | HEK293 Tl ctr inactive
Cc1ccc(Nc2nc(Nc3ccc(C)cc3)nc(SC3=NCCS3)n2)cc1	none
COC(=O)[C@]1(CC(C)C)N[C@H](c2ccc(-c3cccc(Cl)c3)cc2)[C@@H]2C(=O)N(C)C(=O)[C@@H]21	KCNK9 inh -10 | KCNK9 inh conf 54% | Kir2-1 spec inactive | HEK293 Tl ctr 40%
CC(C)CC1Nc2ncnc(N3CCCCC3)c2N(Cc2ccccc2)C1=O (centres undefined)	KCNK9 inh -9.1 | KCNK9 inh conf 39% | Kir2-1 spec inactive | HEK293 Tl ctr 38%
CCOC(=O)/C(=C/c1c2ccccc2cc2ccccc12)NC(=O)c1ccccc1	KCNK9 inh -16, KCNK3 inh -11 | KCNK9 inh conf 58% | Kir2-1 spec inactive | HEK293 Tl ctr 39%
C(=C\c1ccccc1)/CN1CCN(Cc2nc(Cc3ccccc3)no2)CC1	none | KCNK9 inh conf inactive | Kir2-1 spec inactive | HEK293 Tl ctr inactive
O=C(NCC(c1ccc(F)cc1)N1CCOCC1)c1nn(-c2ccccc2)c(=O)c2ccccc12 (centres undefined)	none (no result: KCNK9 inh, KCNQ1 pot, hERG protect, KCNQ1 inh, Kir21 inh)
CC(C)CCN1CCN(Cc2coc3ccccc3c2=O)CC1CCO (centres undefined)	none
C/C(=N\NC(=S)NCCc1ccccc1)c1ccc(C)cc1	none | KCNK9 inh conf inactive | Kir2-1 spec inactive | HEK293 Tl ctr inactive
Cc1ccccc1-c1ccccc1CN1[C@@H](C(C)C)COCCS1(=O)=O	none (no result: KCNK9 inh, KCNQ1 pot, hERG protect, KCNQ1 inh, Kir21 inh)
Cc1cc(C)c(-c2csc(NC(=O)C3=NN(c4ccccc4)C(=O)CC3)n2)c(C)c1	none
Cc1ccc(Cn2c(C3CCCN3c3nc(C)cs3)nc3cc(C(F)(F)F)ccc32)cc1 (centres undefined)	KCNK9 inh -15 | KCNK9 inh conf 74% | Kir2-1 spec inactive | HEK293 Tl ctr 56%
Cn1cnc2cc(NCc3ccccc3O)ccc21	none
CCCNC(=O)c1onc(CSc2cccc(OC)c2)c1C(=O)NCCC	none
Cc1ccc(NC(=O)COc2ccccc2C(=O)NCc2ccccc2)cc1	none (no result: KCNK9 inh, KCNQ1 pot, hERG protect, KCNQ1 inh, Kir21 inh)
O=C(CSc1nc2ccccc2c(=O)n1-c1ccccc1)N1CCCc2ccccc21	none | KCNK9 inh conf inactive | Kir2-1 spec inactive | HEK293 Tl ctr inactive
N#C/C(=C\c1ccncc1)C(=O)Nc1ccc(C(=O)O)cc1	none
Cc1cc(C)c(OCC(=O)OCC(=O)N2CCCc3ccccc32)c(C)c1	none
COc1ccc(-c2csc3ncnc(N4CCN(S(=O)(=O)c5ccc(C)cc5)CC4)c23)cc1	none
COc1cccc(NC(=O)Cn2c3ccccc3c3nc4n(c(=O)c32)CCCS4)c1	none
NC(=O)C1CCN(CC(=O)N2N=CCC2c2ccccc2)CC1 (centres undefined)	KCNK9 inh -8.9 | KCNK9 inh conf inactive | Kir2-1 spec inactive | HEK293 Tl ctr inactive
CCCCNC(=S)N/N=C/C1=CCC2CC1C2(C)C (centres undefined)	none | KCNK9 inh conf inactive | Kir2-1 spec inactive | HEK293 Tl ctr inactive
O=C(Cn1c(=O)n(Cc2ccco2)c(=O)c2c3c(sc21)CCCCC3)Nc1ccccc1	KCNQ1 inh 6 | KCNK9 inh conf inactive | Kir2-1 spec inactive | HEK293 Tl ctr 34%
COc1ccc(NC(=O)CN2CCN(c3ccc(C)cc3C)CC2)cc1	none | KCNK9 inh conf inactive | Kir2-1 spec inactive | HEK293 Tl ctr inactive
CCn1c(SCC(=O)c2cc(C)ccc2C)nc2cc(S(=O)(=O)N3CCOCC3)ccc21	none | KCNK9 inh conf inactive | Kir2-1 spec inactive | HEK293 Tl ctr inactive
FC(F)(F)c1ccc(-c2nc(=S)[nH][nH]2)cc1	none | KCNK9 inh conf inactive | Kir2-1 spec inactive | HEK293 Tl ctr inactive
COC(=O)[C@]1(CC(C)C)N[C@H](c2ccc(-c3ccc(F)cc3)c(OC)c2)[C@@H]2C(=O)N(C)C(=O)[C@@H]21	KCNK9 inh -9.1 | KCNK9 inh conf 38% | Kir2-1 spec inactive | HEK293 Tl ctr 38%
COc1ccc(NC(=O)CN2CCN(c3c(C)cccc3C)CC2)cc1	none | KCNK9 inh conf inactive | Kir2-1 spec inactive | HEK293 Tl ctr inactive
FC(F)(F)c1cccc(NC(=S)NNC(=S)Nc2cccc(C(F)(F)F)c2)c1	none (no result: KCNK3 inh)
Cc1ccc(N(CC(O)Cn2nc(C)cc2C)S(=O)(=O)c2ccc3ccccc3c2)cc1 (centres undefined)	none
c1ccc2c(c1)ncn2CCCOc1ccc2c(c1)CCC2	none | KCNK9 inh conf inactive | Kir2-1 spec inactive | HEK293 Tl ctr inactive
Cc1ccc2c(c1)N(CCC(=O)NC1CCCCC1C)C(=O)CO2 (centres undefined)	none | KCNK9 inh conf inactive | Kir2-1 spec inactive | HEK293 Tl ctr inactive
CCOC(=O)c1ccc(S(=O)(=O)N2CCN(c3ccccn3)CC2)cc1	none
Cc1cc(C)c(NC(=O)CCCN2CCN(C)CC2)c(C)c1	none
Cc1nc(N2CCCCC2C)c2c(C)c(C(=O)Nc3ccccc3C(F)(F)F)sc2n1 (centres undefined)	KCNK9 inh -14, KCNQ1 inh 9 | KCNK9 inh conf 55% | Kir2-1 spec inactive | HEK293 Tl ctr 42%
COCCN1C(=O)/C(=C/c2ccc(Oc3ccc([N+](=O)[O-])cn3)c(OC)c2)SC1=Nc1ccccc1	none | KCNK9 inh conf inactive | Kir2-1 spec inactive | HEK293 Tl ctr inactive
CN(C)C(=O)c1ccccc1Sc1ccc(Cl)cc1Cl	none
Cc1ccc2nc(SCC(=O)Nc3ccc(F)cc3F)nc(=O)n2c1	none
O=[N+]([O-])c1ccc(S(=O)(=O)Nc2ccc3c(c2)OCCO3)cc1	KCNK9 inh -8.1 | KCNK9 inh conf inactive | Kir2-1 spec inactive | HEK293 Tl ctr inactive
C/C(=N/OC(=O)c1ccccc1Br)c1ccc(C)cc1	KCNK9 inh -12 | KCNK9 inh conf 58% | Kir2-1 spec inactive | HEK293 Tl ctr 34%
CCCCN(C(=O)C1CCCC1)c1c(N)n(CCC)c(=O)[nH]c1=O	none (no result: KCNK9 inh, KCNQ1 pot, hERG protect, KCNQ1 inh, Kir21 inh)
CCCCC(=O)Nc1ccccc1C(=O)OCC(=O)c1ccc2c(c1)OCCO2	KCNK9 inh -19 | KCNK9 inh conf 78% | Kir2-1 spec inactive | HEK293 Tl ctr 43%
CCN(CC)C(=O)CSc1nnc2nnc3cc(OC)ccc3n12	none
O=C(N/N=C/c1ccc(O)cc1O)c1ccc(CN2C(=O)c3cccc4cccc2c34)cc1	KCNK9 inh -12, KCNK3 inh -12 | KCNK9 inh conf 37% | Kir2-1 spec inactive | HEK293 Tl ctr 33%
COc1ccc(C(=O)C2CCCN(C(=O)C3=CCCC3)C2)c(C)c1 (centres undefined)	none | KCNK9 inh conf inactive | Kir2-1 spec inactive | HEK293 Tl ctr inactive
